Measured values from ChEMBL document CHEMBL1139436, “Quantitative structure-activity relationship of sesquiterpene lactones as inhibitors of the transcription factor NF-kappaB” (J Med Chem, 2004).

Key:
[1] = target: T1, Nuclear factor NF-kappa-B complex (Homo sapiens) (UniProt Q00653+P19838+Q04206); assay: (§1) Concentration required for complete inhibition of Nuclear factor kappa B DNA binding; type: protein-complex assay
Summary of the method: (§2)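 Jurkat T cells (RPMI 1640, 10% FCS, penicillin/streptomycin) pretreated 1 h with sesquiterpene lactone, first at 10, 20, 50, 100 μM, then 1–5 μM or 200–300 μM as needed. Stimulated 1 h with 200 U/mL TNF-α. Total extracts (Totex high-salt buffer) analysed by EMSA with ³²P-labeled NF-κB oligonucleotide, 25 min at room temperature. IC100 is the lowest tested level fully blocking binding; intermediate values assigned the higher level. Each experiment reproduced at least once.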

[2] = target: T1, Nuclear factor NF-kappa-B complex (Homo sapiens); assay: as §1; type: protein-complex assay; design: unit not given here; summary of the method: as §2

T1 sequence (P19838 whole entry, looked up): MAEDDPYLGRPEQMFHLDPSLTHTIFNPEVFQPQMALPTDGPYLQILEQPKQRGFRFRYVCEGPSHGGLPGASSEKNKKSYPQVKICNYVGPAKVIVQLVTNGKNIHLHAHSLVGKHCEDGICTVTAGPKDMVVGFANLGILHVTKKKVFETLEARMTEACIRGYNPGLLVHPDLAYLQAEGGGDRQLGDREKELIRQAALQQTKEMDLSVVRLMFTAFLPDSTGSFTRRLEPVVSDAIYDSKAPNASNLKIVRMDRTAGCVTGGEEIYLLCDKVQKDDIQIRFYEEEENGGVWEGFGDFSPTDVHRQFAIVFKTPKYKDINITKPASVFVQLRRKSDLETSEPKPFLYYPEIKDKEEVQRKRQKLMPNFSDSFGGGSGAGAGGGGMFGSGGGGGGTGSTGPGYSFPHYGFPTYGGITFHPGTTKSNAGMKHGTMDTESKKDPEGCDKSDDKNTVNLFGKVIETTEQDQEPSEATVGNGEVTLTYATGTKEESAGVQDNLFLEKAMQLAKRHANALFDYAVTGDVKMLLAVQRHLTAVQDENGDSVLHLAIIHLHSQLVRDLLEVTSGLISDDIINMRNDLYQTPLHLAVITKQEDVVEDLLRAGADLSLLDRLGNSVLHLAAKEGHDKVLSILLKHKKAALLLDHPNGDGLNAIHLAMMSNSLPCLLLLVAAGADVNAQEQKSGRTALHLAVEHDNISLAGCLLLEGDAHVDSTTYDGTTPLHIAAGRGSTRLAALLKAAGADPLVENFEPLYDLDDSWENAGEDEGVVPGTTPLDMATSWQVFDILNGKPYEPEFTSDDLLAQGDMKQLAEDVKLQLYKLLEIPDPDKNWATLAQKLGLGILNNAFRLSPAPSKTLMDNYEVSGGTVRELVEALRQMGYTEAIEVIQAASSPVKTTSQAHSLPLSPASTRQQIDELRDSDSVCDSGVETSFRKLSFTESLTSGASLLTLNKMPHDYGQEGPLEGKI
T1 sequence (Q00653 whole entry, looked up): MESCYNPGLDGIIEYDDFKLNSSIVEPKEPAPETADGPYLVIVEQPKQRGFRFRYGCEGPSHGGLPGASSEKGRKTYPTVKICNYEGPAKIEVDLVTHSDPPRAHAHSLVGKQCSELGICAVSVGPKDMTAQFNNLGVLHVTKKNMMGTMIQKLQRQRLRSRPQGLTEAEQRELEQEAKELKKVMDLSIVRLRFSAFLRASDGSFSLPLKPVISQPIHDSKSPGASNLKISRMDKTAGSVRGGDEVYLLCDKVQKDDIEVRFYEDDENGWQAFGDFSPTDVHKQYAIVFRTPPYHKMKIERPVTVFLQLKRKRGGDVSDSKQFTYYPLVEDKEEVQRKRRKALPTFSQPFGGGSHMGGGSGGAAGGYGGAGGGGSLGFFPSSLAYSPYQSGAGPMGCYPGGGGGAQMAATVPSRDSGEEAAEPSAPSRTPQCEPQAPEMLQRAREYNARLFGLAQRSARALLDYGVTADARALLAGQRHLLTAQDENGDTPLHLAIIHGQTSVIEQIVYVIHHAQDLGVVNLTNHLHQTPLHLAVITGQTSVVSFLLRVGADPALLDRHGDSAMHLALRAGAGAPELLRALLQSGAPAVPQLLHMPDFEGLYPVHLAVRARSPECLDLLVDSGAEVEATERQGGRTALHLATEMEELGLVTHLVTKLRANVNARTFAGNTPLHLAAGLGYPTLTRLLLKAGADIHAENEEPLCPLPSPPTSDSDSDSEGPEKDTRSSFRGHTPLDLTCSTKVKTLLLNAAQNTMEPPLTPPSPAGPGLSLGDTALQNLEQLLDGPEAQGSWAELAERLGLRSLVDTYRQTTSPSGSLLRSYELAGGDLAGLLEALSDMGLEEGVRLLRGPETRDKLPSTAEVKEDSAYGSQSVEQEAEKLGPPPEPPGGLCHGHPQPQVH
T1 sequence (Q04206 whole entry, looked up): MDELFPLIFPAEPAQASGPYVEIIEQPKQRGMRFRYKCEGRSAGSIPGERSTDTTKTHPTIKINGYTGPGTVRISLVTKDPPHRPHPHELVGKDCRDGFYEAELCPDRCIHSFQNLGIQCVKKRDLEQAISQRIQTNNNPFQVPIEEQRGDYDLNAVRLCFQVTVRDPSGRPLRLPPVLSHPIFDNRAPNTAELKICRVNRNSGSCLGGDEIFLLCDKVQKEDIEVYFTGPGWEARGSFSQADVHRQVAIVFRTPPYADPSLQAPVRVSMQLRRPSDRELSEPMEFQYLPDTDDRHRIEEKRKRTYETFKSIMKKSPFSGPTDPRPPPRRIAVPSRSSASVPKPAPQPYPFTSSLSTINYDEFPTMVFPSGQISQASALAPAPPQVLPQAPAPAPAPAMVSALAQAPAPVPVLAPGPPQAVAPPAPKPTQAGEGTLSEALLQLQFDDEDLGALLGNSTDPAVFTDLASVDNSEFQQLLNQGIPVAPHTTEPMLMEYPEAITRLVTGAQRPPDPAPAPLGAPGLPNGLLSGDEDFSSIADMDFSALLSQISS

| Structure (SMILES) | IC100 [1] [µM] | pIC100 [2] |
| --- | --- | --- |
| C=C(C)C(=O)O[C@@H]1C[C@](C)(O)[C@@H]2C(=O)C=C(C)[C@@H]2[C@H]2OC(=O)C(=C)[C@@H]21 | 50 | -1.69 |
| C=C1C(=O)O[C@@H]2C3=C(C(=O)C[C@@H]3C)[C@@H](C)CC[C@@H]12 | 20 | -1.3 |
| C=C1[C@@H]2[C@H]3OC(=O)C(=C)[C@@H]3CC[C@](C)(O)[C@@H]2C[C@@H]1O | 200 | -2.3 |
| C=C(C)C(=O)O[C@H]1C[C@@]2(C)OC(=CC2=O)C(=C)[C@@H](Cl)[C@H]2OC(=O)C(=C)[C@@H]21 | 5 | -0.69 |
| C=C(C)C(=O)O[C@H]1/C(C=O)=C\CC/C(COC(C)=O)=C\[C@H]2OC(=O)C(=C)[C@@H]2[C@@H]1O | 5 | -0.69 |
| CC[C@@H](C)[C@@]1(O)O[C@H]2C[C@@]3(C)OC(=CC3=O)/C(COC(C)=O)=C\[C@H]3OC(=O)[C@@]1(C)C23 (some centres undefined) | 5 | -0.69 |
| C=C1C(=O)OC2/C=C(/C)CC/C=C(/C)[C@@H](OC(C)=O)C[C@@H]12 (some centres undefined) | 200 | -2.3 |
| C=C1C(=O)C=C2[C@H]1C[C@@H]1C(=C)C(=O)O[C@@H]1C[C@@H]2C | 10 | -1 |
| C=C1C(=O)O[C@@H]2[C@H]3C(C)=CC[C@H]3[C@](C)(O)C[C@H](OC(C)=O)[C@@H]12 | 20 | -1.3 |
| C=C1C(=O)O[C@H]2[C@H]1[C@@H](OC(=O)/C(C)=C/C)C/C(C)=C/C(=O)/C=C(/C)[C@@H]2O | 10 | -1 |
| C=C1C(=O)O[C@H]2C/C(CO)=C\CC/C(COC(=O)C(C)(C)O)=C\C[C@H]12 | 50 | -1.69 |
| C=C(C)C(=O)O[C@@H]1/C=C(\C=O)CCC[C@@]2(CO2)[C@H](O)[C@H]2OC(=O)C(=C)[C@@H]21 | 5 | -1 |
| C=C1C(=O)O[C@H]2C/C(CO)=C\CC/C(COC(=O)C3(C)CO3)=C\C[C@H]12 (some centres undefined) | 50 | -1.69 |
| C=C1C(=O)O[C@@H]2/C=C(/C)C3=CC(=O)[C@@](C)(C[C@@H](OC(=O)/C(C)=C/C)[C@@H]12)O3 | 5 | -0.69 |
| C=C1C(=O)O[C@H]2/C=C(\C)[C@@H](O)CC/C(C)=C/C[C@H]12 | 200 | -2 |
| C=C1C(=O)C[C@H]2C(=C)C(=O)O[C@@H]2/C=C(/COC(=O)C(C)C)CC[C@@H]1OC | 25 | -1.09 |
| C=C(C)C(=O)O[C@@H]1C[C@@]2(C)OC(=CC2=O)/C(C)=C\[C@H]2OC(=O)C(=C)[C@@H]21 | 10 | -1 |
| C=C(C)C(=O)O[C@@H]1CC(C)=C2C(=O)C=C(C)[C@@H]2[C@H]2OC(=O)C(=C)[C@@H]21 | 10 | -1 |
| C=C(C)C(=O)O[C@H]1[C@H]2C(=C)C(=O)O[C@@H]2[C@H]2O[C@]2(C)CC/C=C(/C=O)[C@@H]1O | 10 | -1 |
| C=C1C(=O)O[C@@H]2/C=C(/COC(=O)CC(C)C)C[C@H](OC(C)=O)/C=C(/CO)C(=O)C[C@@H]12 | 12.5 | -1.09 |
| C=C(C)C(=O)O[C@H]1[C@H]2C(=C)C(=O)O[C@@H]2[C@@H](O)C(=C)CC/C=C(/C=O)[C@@H]1OC | 50 | -1.3 |
| C=C1C(=O)C[C@H]2C(=C)C(=O)O[C@@H]2/C=C(/COC(=O)C(C)C)CC[C@H]1OC | 25 | -1.39 |
| C=C1C(=O)O[C@H]2[C@H]1[C@H](OC(=O)C(C)C)[C@@H](OC(C)=O)/C(C=O)=C\CCC1(CO1)[C@@H]2O (some centres undefined) | 5 | -0.69 |
| C=C1C[C@@H]2OC(=O)C(=C)[C@H]2[C@H](O)/C=C(\C)CCC1=O | 50 | -1.69 |
| C=C(C)C(=O)O[C@@H]1C[C@]2(C)CC[C@@](OC)(O2)/C(C)=C\[C@H]2OC(=O)C(=C)[C@@H]21 | 200 | -2.3 |
| C=C(C)C(=O)OC/C1=C/C[C@@H]2C(=C)C(=O)O[C@H]2C/C(CO)=C\CC1 | 50 | -1.3 |
| C=C1C(=O)O[C@H]2C[C@H](C)C3=C(C[C@H]12)[C@@H](C)CC3=O | 20 | -1.3 |
